From ChEMBL document CHEMBL3244185, “Synthesis and antiprotozoal activity of 2,5-bis(4-guanylphenyl)furans” (J Med Chem, 1977)
Calls of active or inactive are those of the source. The calls are words filed in the database; no cut-off is given here.

Key:
[1] = system: Trypanosoma brucei rhodesiense; assay: Antitrypanosomal activity against Trypanosoma rhodesiense CT infected in ICR/HA Swiss mouse assessed as 30-day increase in survival time at 160 mg/kg relative to control; assay type: functional, organism-based; parameters: dose 160 mg/kg
How it was run: (§1)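 Mice infected with T. rhodesiense, dosed per mg of compound per kg body weight, five mice per dose level. A cure means survival extended 30 days beyond untreated controls, so at most five cures per dose. Non-curative effects are given as ΔMST, the gain in mean survival time in days versus controls. Toxic deaths are flagged separately.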

[2] = system: Trypanosoma brucei rhodesiense; assay: Antitrypanosomal activity against Trypanosoma rhodesiense CT infected in ICR/HA Swiss mouse assessed as 30-day increase in survival time at 10 mg/kg relative to control; assay type: functional, organism-based; parameters: dose 10 mg/kg; how it was run: as §1
[3] = system: Trypanosoma brucei rhodesiense; assay: Antitrypanosomal activity against Trypanosoma rhodesiense CT infected in ICR/HA Swiss mouse assessed as 30-day increase in survival time at 2.5 mg/kg relative to control; assay type: functional, organism-based; parameters: dose 2.5 mg/kg; how it was run: as §1
[4] = system: Trypanosoma brucei rhodesiense; assay: Antitrypanosomal activity against Trypanosoma rhodesiense CT infected in ICR/HA Swiss mouse assessed as 30-day increase in survival time at 40 mg/kg relative to control; assay type: functional, organism-based; parameters: dose 40 mg/kg; how it was run: as §1
[5] = system: Trypanosoma brucei rhodesiense; assay: Antitrypanosomal activity against Trypanosoma rhodesiense CT infected in ICR/HA Swiss mouse assessed as 30-day increase in survival time at 320 mg/kg relative to control; assay type: functional, organism-based; parameters: dose 320 mg/kg; how it was run: as §1
[6] = system: Trypanosoma brucei rhodesiense; assay: Antitrypanosomal activity against Trypanosoma rhodesiense CT infected in ICR/HA Swiss mouse assessed as 30-day increase in survival time at 640 mg/kg relative to control; assay type: functional, organism-based; parameters: dose 640 mg/kg; how it was run: as §1
[7] = system: Trypanosoma brucei rhodesiense; assay: Antitrypanosomal activity against Trypanosoma rhodesiense CT infected in ICR/HA Swiss mouse assessed as 30-day increase in survival time at 5 mg/kg relative to control; assay type: functional, organism-based; parameters: dose 5 mg/kg; how it was run: as §1
[8] = system: Trypanosoma brucei rhodesiense; assay: Antitrypanosomal activity against Trypanosoma rhodesiense CT infected in ICR/HA Swiss mouse assessed as 30-day increase in survival time at 80 mg/kg relative to control; assay type: functional, organism-based; parameters: dose 80 mg/kg; how it was run: as §1
[9] = system: Trypanosoma brucei rhodesiense; assay: Antitrypanosomal activity against Trypanosoma rhodesiense CT infected in ICR/HA Swiss mouse assessed as 30-day increase in survival time at 20 mg/kg relative to control; assay type: functional, organism-based; parameters: dose 20 mg/kg; how it was run: as §1
Plasmodium berghei [10] = assay: Antimalarial activity against Plasmodium berghei infected in mouse up to 640 mg/kg, sc administered 72 hrs post infection; assay type: functional, organism-based; parameters: dose 640 mg/kg
How it was run: (§2)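 Antimalarial screen in P. berghei-infected mice, doses in mg/kg. The read-out is the gain in mean survival time of treated animals over untreated controls. Toxicity is recorded at the dose levels tested.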

[11] = system: Trypanosoma brucei rhodesiense; assay: Antitrypanosomal activity against Trypanosoma rhodesiense CT infected in ICR/HA Swiss mouse assessed as increase in mean survival time at 1.25 mg/kg; assay type: functional
How it was run: (§3)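 Mice, five per dosage level, each dosed in mg of compound per kg body weight. ΔMST is the increase in mean survival time of treated over untreated infected controls, in days. A cure is a 30-day survival increase over controls, with at most five cures per dose. Deaths attributed to compound toxicity were scored as toxic deaths.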

Mus musculus [12] = assay: Toxicity in ICR/HA Swiss mouse infected with Trypanosoma rhodesiense CT assessed as mortality at 640 mg/kg; assay type: organism-based; parameters: dose 640 mg/kg; details: in vivo; how it was run: as §3
Mus musculus [13] = assay: Toxicity in ICR/HA Swiss mouse infected with Trypanosoma rhodesiense CT assessed as mortality at 320 mg/kg; assay type: organism-based; parameters: dose 320 mg/kg; details: in vivo; how it was run: as §3
Plasmodium berghei [14] = assay: Antimalarial activity against Plasmodium berghei infected in mouse assessed as increase in mean survival time at 320 mg/kg, sc administered 72 hrs post infection; assay type: functional; details: route subcutaneous
Mus musculus [15] = assay: Toxicity in mouse infected with Plasmodium berghei at 640 mg/kg, sc administered 72 hrs post infection; assay type: organism-based; parameters: dose 640 mg/kg, route subcutaneous; details: in vivo; how it was run: as §2
Mus musculus [16] = assay: Toxicity in ICR/HA Swiss mouse infected with Trypanosoma rhodesiense CT assessed as mortality at 20 mg/kg; assay type: organism-based; parameters: dose 20 mg/kg; details: in vivo; how it was run: as §3
[17] = system: Trypanosoma brucei rhodesiense; assay: Antitrypanosomal activity against Trypanosoma rhodesiense CT infected in ICR/HA Swiss mouse assessed as increase in mean survival time at 2.5 mg/kg; assay type: functional; how it was run: as §3
Mus musculus [18] = assay: Toxicity in ICR/HA Swiss mouse infected with Trypanosoma rhodesiense CT assessed as mortality at 40 mg/kg; assay type: organism-based; parameters: dose 40 mg/kg; details: in vivo; how it was run: as §3
[19] = system: Trypanosoma brucei rhodesiense; assay: Antitrypanosomal activity against Trypanosoma rhodesiense CT infected in ICR/HA Swiss mouse assessed as increase in mean survival time at 5 mg/kg; assay type: functional; how it was run: as §3
Mus musculus [20] = assay: Toxicity in ICR/HA Swiss mouse infected with Trypanosoma rhodesiense CT assessed as mortality at 160 mg/kg; assay type: organism-based; parameters: dose 160 mg/kg; details: in vivo; how it was run: as §3
Plasmodium berghei [21] = assay: Antimalarial activity against Plasmodium berghei infected in mouse assessed as increase in mean survival time at 640 mg/kg, sc administered 72 hrs post infection; assay type: functional; details: route subcutaneous
[22] = system: Trypanosoma brucei rhodesiense; assay: Antitrypanosomal activity against Trypanosoma rhodesiense CT infected in ICR/HA Swiss mouse assessed as 30-day increase in survival time at 0.83 mg/kg relative to control; assay type: functional, organism-based; parameters: dose 0.83 mg/kg; how it was run: as §1
[23] = system: Trypanosoma brucei rhodesiense; assay: Antitrypanosomal activity against Trypanosoma rhodesiense CT infected in ICR/HA Swiss mouse assessed as 30-day increase in survival time at 1.25 mg/kg relative to control; assay type: functional, organism-based; parameters: dose 1.25 mg/kg; how it was run: as §1
[24] = system: Trypanosoma brucei rhodesiense; assay: Antitrypanosomal activity against Trypanosoma rhodesiense CT infected in ICR/HA Swiss mouse assessed as increase in mean survival time at 0.21 mg/kg; assay type: functional; how it was run: as §3
[25] = system: Trypanosoma brucei rhodesiense; assay: Antitrypanosomal activity against Trypanosoma rhodesiense CT infected in ICR/HA Swiss mouse assessed as increase in mean survival time at 40 mg/kg; assay type: functional; how it was run: as §3
[26] = system: Trypanosoma brucei rhodesiense; assay: Antitrypanosomal activity against Trypanosoma rhodesiense CT infected in ICR/HA Swiss mouse assessed as increase in mean survival time at 20 mg/kg; assay type: functional; how it was run: as §3
[27] = system: Trypanosoma brucei rhodesiense; assay: Antitrypanosomal activity against Trypanosoma rhodesiense CT infected in ICR/HA Swiss mouse assessed as increase in mean survival time at 0.83 mg/kg; assay type: functional; how it was run: as §3
[28] = system: Trypanosoma brucei rhodesiense; assay: Antitrypanosomal activity against Trypanosoma rhodesiense CT infected in ICR/HA Swiss mouse assessed as increase in mean survival time at 0.42 mg/kg; assay type: functional; how it was run: as §3

N=C(N)c1ccc(/C=C/c2ccc(C(=N)N)cc2O)cc1
Activity [1]: Active
Activity [2]: Active
Activity [3]: Active
Activity [4]: Active
Activity [5]: Active
Activity [6]: Active
Activity [7]: Active
Activity [8]: Active
Activity [9]: Active

Cc1c(-c2ccc([C+]3NCCCN3)cc2)oc(-c2ccc([C+]3NCCCN3)cc2)c1C.[Cl-].[Cl-]
Activity (Plasmodium berghei [10]): inactive
Survival [11]: 3.2 days
Activity [2]: Active
Activity [4]: Active
Activity (Mus musculus [12]): Toxic
Activity (Mus musculus [13]): Toxic
Activity [8]: Active
Activity [9]: Active

Cl.Cl.c1cc(-c2ccc(-c3ccc(C4=NCCCN4)cc3)o2)ccc1C1=NCCCN1
Activity [1]: Active
Survival (Plasmodium berghei [14]): 12 days
Activity (Mus musculus [15]): Toxic
Activity [4]: Active
Activity [8]: Active
Activity [9]: Active

CN1CCCN[C+]1c1ccc(-c2ccc(-c3ccc([C+]4NCCCN4C)cc3)o2)cc1.[Cl-].[Cl-]
Activity (Plasmodium berghei [10]): inactive
Activity (Mus musculus [16]): Toxic
Survival [17]: 0.3 days
Activity (Mus musculus [18]): Toxic
Activity (Mus musculus [12]): Toxic
Survival [19]: 0.7 days
Activity (Mus musculus [20]): Toxic

CCN(CC)CCCN[C+](N)c1ccc(-c2ccc(-c3ccc([C+](N)NCCCN(CC)CC)cc3)o2)cc1
Activity (Plasmodium berghei [10]): inactive

Cc1c(-c2ccc([C+]3NCC(C)N3)cc2)oc(-c2ccc([C+]3NCC(C)N3)cc2)c1C (stereo unspecified)
Activity (Plasmodium berghei [10]): inactive

N[C+](N)c1ccc(-c2ccc(-c3ccc([C+](N)N)cc3)o2)cc1
Activity (Plasmodium berghei [10]): inactive
Activity [1]: Active
Activity [2]: Active
Activity [4]: Active
Activity [5]: Active
Activity [6]: Active
Activity [7]: Active
Activity [8]: Active
Activity [9]: Active

[Cl-].[Cl-].c1cc([C+]2NCCN2)ccc1-c1ccc(-c2ccc([C+]3NCCN3)cc2)o1
Activity [1]: Active
Activity [4]: Active
Activity [5]: Active
Activity [8]: Active
Survival (Plasmodium berghei [21]): 5 days

Cc1cc(-c2ccc([C+](N)N)cc2)oc1-c1ccc([C+](N)N)cc1
Activity [22]: Active
Activity (Plasmodium berghei [10]): inactive
Activity [1]: Active
Activity [2]: Active
Activity [3]: Active
Activity [4]: Active
Activity [5]: Active
Activity [7]: Active
Activity [23]: Active
Activity [8]: Active
Activity [9]: Active

Cc1c(-c2ccc([C+](N)N)cc2)oc(-c2ccc([C+](N)N)cc2)c1Cl.[Cl-].[Cl-]
Activity (Plasmodium berghei [10]): inactive
Activity [1]: Active
Activity [2]: Active
Survival [24]: 2.1 days
Activity [4]: Active
Activity [5]: Active
Activity [7]: Active
Activity [8]: Active
Activity [9]: Active

CN1CCCN(C)[C+]1c1ccc(-c2ccc(-c3ccc([C+]4N(C)CCCN4C)cc3)o2)cc1.[Cl-].[Cl-]
Activity (Plasmodium berghei [10]): inactive
Activity (Mus musculus [18]): Toxic
Activity (Mus musculus [12]): Toxic
Activity (Mus musculus [20]): Toxic

CN1CCN(C)[C+]1c1ccc(-c2ccc(-c3ccc([C+]4N(C)CCN4C)cc3)o2)cc1.[Cl-].[Cl-]
Activity (Plasmodium berghei [10]): inactive
Activity (Mus musculus [18]): Toxic
Activity (Mus musculus [12]): Toxic
Activity (Mus musculus [20]): Toxic

NNC(=O)c1ccc(-c2ccc(-c3ccc(C(=O)NN)cc3)o2)cc1
Activity (Plasmodium berghei [10]): inactive

CC1CN[C+](c2ccc(-c3ccc(-c4ccc([C+]5NCC(C)N5)cc4)o3)cc2)N1.[Cl-].[Cl-] (stereo unspecified)
Activity (Plasmodium berghei [10]): inactive
Activity [1]: Active
Survival [17]: 0.6 days
Activity [5]: Active
Activity [6]: Active
Survival [19]: 3.2 days
Activity [8]: Active

Cc1c(-c2ccc([C+](N)N)cc2)oc(-c2ccc([C+](N)N)cc2)c1C
Activity (Plasmodium berghei [10]): inactive
Activity [1]: Active
Activity [2]: Active
Activity [4]: Active
Activity [5]: Active
Activity [7]: Active
Activity [8]: Active
Activity [9]: Active

N=C(N)c1ccc(/C=C/c2ccc(C(=N)N)cc2)cc1
Activity [1]: Active
Activity [2]: Active
Activity [3]: Active
Activity [4]: Active
Activity [5]: Active
Activity [6]: Active
Activity [7]: Active
Activity [8]: Active
Activity [9]: Active

Cc1c(-c2ccc([C+]3NCCN3)cc2)oc(-c2ccc([C+]3NCCN3)cc2)c1C.[Cl-].[Cl-]
Activity (Plasmodium berghei [10]): inactive
Activity [1]: Active
Survival [11]: 1.8 days
Survival [17]: 18 days
Activity [4]: Active
Activity [5]: Active
Activity [6]: Active
Activity [8]: Active
Activity [9]: Active

CN1CCN[C+]1c1ccc(-c2ccc(-c3ccc([C+]4NCCN4C)cc3)o2)cc1.[Cl-].[Cl-]
Activity (Plasmodium berghei [10]): inactive
Survival [25]: 5.5 days
Survival [26]: 1.1 days
Activity (Mus musculus [12]): Toxic
Activity (Mus musculus [13]): Toxic
Activity (Mus musculus [20]): Toxic
Activity [8]: Active

N[C+](N)c1ccc(-c2cc(Cl)c(-c3ccc([C+](N)N)cc3)o2)cc1
Activity (Plasmodium berghei [10]): inactive
Activity [2]: Active
Activity [3]: Active
Activity [7]: Active
Activity [23]: Active
Activity [9]: Active

N[C+](N)c1ccc(-c2oc(-c3ccc([C+](N)N)cc3)c(Cl)c2Cl)cc1.[Cl-].[Cl-]
Activity (Plasmodium berghei [10]): inactive
Activity [1]: Active
Survival [11]: 2 days
Survival [17]: 6.2 days
Activity [2]: Active
Survival [24]: 0.2 days
Survival [27]: 0.8 days
Activity [4]: Active
Activity [5]: Active
Survival [28]: 0.4 days
Activity [8]: Active
Activity [9]: Active

N=C(N)c1ccc(OCCCCCOc2ccc(C(=N)N)cc2)cc1
Activity [1]: Active
Activity [2]: Active
Activity [4]: Active
Activity [5]: Active
Activity [6]: Active
Activity [7]: Active
Activity [8]: Active
Activity [9]: Active
